Among all 330,000 compounds or so, about 1,100 (0.33%) were called active. The full list was thinned out, with actives kept by preference. Unmarked numbers belong to inactive results.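 How the source made its calls: active means at 10 µM dose, activation of 40% or more, normalized to positive control; inactive means the rest.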

A short description of this assay: activators of apoptotic CHOP UPR arm, primary screen, cell-based, CHO-CHOP luciferase reporter, luminescence, uHTS (AID 449763).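 Further: 100% = tunicamycin at 10 µg/mL and 0% = DMSO alone.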 As to conditions: at 10 µM, active compounds read high, percent of tunicamycin response over DMSO baseline. In a few lines:
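Test system: CHO CHOP reporter cells. Input: 500 CHO-CHOP cells per well. Medium: F12 with 10% FBS. Technique: luciferase luminescence. Measure: percent activation relative to tunicamycin control. Dosing: 10 µM compound, 0.5% DMSO. Timing: 16-18 h cell attachment, then 6 h compound exposure, 37 °C.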
In general terms: In a reporter assay the amount or activity of a reporter protein is the signal.
Take `CCOC(=O)CCc1c(C)c(C#N)c2[nH]c3ccccc3n2c1=O`: the activation is -1.06%.

As for `CC(=O)c1ccc(Oc2cc(C)nc(-n3nc(C)cc3C)n2)cc1`, the activation was -1.17%.

For the compound `O=C(CSc1nc2ncccc2[nH]1)Nc1ccc2c(c1)OCCO2`, the activation was 0.487%.

Turning to `COc1ccc(Cl)cc1S(=O)(=O)N1CCN(CC(=O)C(C)(C)C)CC1`, the activation was -1.27%.

As for `CN(CC(=O)NC1CCN(Cc2ccccc2)CC1)S(=O)(=O)c1ccc(Cl)s1`, the activation is -1.76%.

In the case of `NC(=O)C1CCN(C(=O)COc2ccc3c4c(c(=O)oc3c2)CCC4)CC1`, the activation was 1.77%.

For `O=C(NCc1ccc(Cl)cc1)c1cc(=O)nc2sc(-c3ccccc3)nn12`, the activation is -2.04%.

Take `C=CCOc1ccc(/C=C2/C(=O)ON=C2C)cc1OCC`: the activation was 0.964%.

As to `CN(C)CCCn1c(SCc2ccc(Cl)cc2)nnc1-c1ccncc1`, the activation is 139% (active).

Regarding `CCCOC1CCCN(Cc2cn(C)nc2-c2ccccc2F)C1` (stereo not given), the activation is 44.6% (active).

`Nc1nc(O)c(CC(=O)O)s1`: the activation was -0.635%.

Regarding `Cc1cccc(C)c1NC(=O)CN(C)C(=O)CCC(=O)c1ccccc1`, the activation was 0.683%.

Turning to `COc1ccccc1-n1c(SCC(=O)O)nc2sc3c(c2c1=O)CCC3`, the activation is 1.38%.

For `Cn1cc(CN2CCC(C(O)CCc3ccccc3)CC2)c(-c2ccccc2F)n1` (stereo not given), the activation was -1.46%.

In the case of `O=C(CSc1nc(=O)n2ccccc2n1)Nc1ccc2c(c1)OCCO2`, the activation was 0.903%.

With `Cc1c(NC(=O)CSc2nnnn2-c2ccc(C(=O)O)cc2)c(=O)n(-c2ccccc2)n1C`, the activation is -0.108%.

For `Cc1cccc(NC(=O)C2CC(=O)OC23CCCC3)c1` (stereo not given), the activation was 0.24%.

Turning to `CCOc1ccc(C(C)C)cc1S(=O)(=O)n1nc(C)cc1C`, the activation is -3.09%.

For the compound `COc1ccccc1CNS(=O)(=O)c1cc2c3c(c1)CCC(=O)N3CCC2`, the activation was 2.93%.

As for `CNC(=O)c1sc(NCc2ccccc2OC)nc1C`, the activation was -3.17%.

Take `CCOc1ccc2nc(Cl)c(C3CC(c4ccccc4)=NN3C(=O)c3cccs3)cc2c1` (stereo not given): the activation was 85.3% (active).

As for `COCCN(Cc1cc2cc3c(cc2nc1Cl)OCO3)C(=O)c1cccc(C)c1`, the activation is 2.77%.

`Cc1ccc(C(=O)Cc2nnc(C)s2)cc1`: the activation was 1.29%.

Consider `CC1CC2=C(CC1/C=N/NC(N)=S)C(C)(C)CCC2` (stereo not given), for which the activation is 67.6% (active).

Regarding `O=C(NCCCn1ccnc1)C(=O)c1cn(CC(=O)N2CCCCCC2)c2ccccc12`, the activation was 1.32%.

For `CC1=CC(C)(C)Nc2ccc(OC(=O)C(Cc3ccccc3)N3C(=O)C4CCCCC4C3=O)cc21` (stereo not given), the activation was -1.34%.

In the case of `CCc1ccc2c(c1)C1(NN=C(c3ccccc3)S1)C(=O)N2` (stereo not given), the activation was 135% (active).

As for `CC(=O)Nc1ccc(NC(=O)C(C)OC(=O)c2ccccc2C(=O)c2ccc(Cl)c([N+](=O)[O-])c2)cc1` (stereo not given), the activation is 12.1%.

Turning to `Cc1cccc(C)c1NC(=O)C(Cl)C(=O)c1ccccc1` (stereo not given), the activation is 52.9% (active).

For the compound `CSc1ccc(/C=C/C(=O)NC23CC4CC(CC(C4)C2)C3)cc1`, the activation is 6.51%.

Take `Cc1ccc(-c2nnc(-c3ccc(NC(=O)c4cccs4)cc3)o2)cc1`: the activation is 325% (active).

Take `CC(C)=CCC/C(C)=C/C(=O)O`: the activation was 0.467%.

Regarding `O=C(NCC12CC3CC(C1)CC(CNC(=O)N1CCCC1)(C3)C2)N1CCCC1`, the activation was -2.08%.

As for `Cc1ccc(Nc2nc(N)nc(CSc3nnc(C)s3)n2)cc1`, the activation was 4.12%.

Take `O=C(COc1ccccc1O)NC1CCCC1`: the activation was 3.04%.

On to `COc1ccc(OC)c(NC(=O)CSc2nc(-c3ccccc3)cc(=O)[nH]2)c1`, for which the activation was 4.07%.

`CC(C)[C@H](NC(=O)N1c2ccccc2NC(=O)[C@@H]1C(C)C)C(=O)N[C@H](C(=O)O)c1ccccc1`: the activation is -2.11%.

In the case of `Cc1cc(C)n(-c2ccc(NC(=O)C3CCCCN3C(=O)c3cccs3)cc2)n1` (stereo not given), the activation was -0.0869%.

As to `CCc1nn(-c2cc(Oc3cccc4ccccc34)nc(-c3ccccc3)n2)c(N)c1C#N`, the activation was 56.7% (active).

Consider `COc1c(C)cc(C(=O)C2CCCN(S(=O)(=O)c3c(C)noc3C)C2)cc1C` (stereo not given), for which the activation was 3.35%.

With `CC(C)CNS(=O)(=O)c1ccc(CCC(=O)NCc2ccc(Cl)cc2)cc1`, the activation was 0.956%.

In the case of `Cc1cc(NC(=O)CS(=O)(=O)c2cn(C)c3ccccc23)no1`, the activation was 1.58%.

Take `CCN(C(=O)CSc1nc(N)cc(=O)[nH]1)C1CCS(=O)(=O)C1` (stereo not given): the activation is 1.25%.

Regarding `CC(CCn1cccn1)NC(=O)CCc1nnc(CCc2ccccc2)o1` (stereo not given), the activation is -1.47%.

`COc1ccc(C(=O)NCC2CCCN2S(=O)(=O)c2cccs2)cc1OC` (stereo not given): the activation was 11.9%.

With `O=S(=O)(c1ccc(SCc2ccc(Br)cc2)nc1)N1CCOCC1`, the activation was 0.334%.

Regarding `COc1cnc(-c2ccccn2)nc1Oc1ccc(C(C)(C)C)cc1`, the activation is 3.2%.

On to `CCN(CC)C(=O)Cn1cc(S(=O)(=O)CC(=O)NCc2ccc3c(c2)OCO3)c2ccccc21`, for which the activation is -0.829%.

As for `COc1cc(N=Cc2c(O)c3ccccc3oc2=O)c(OC)cc1Cl`, the activation was 3.5%.

As for `Fc1ccccc1/C=C1\CCCC2=C1Nc1ncnn1C2c1ccccc1F` (stereo not given), the activation was 90.9% (active).

For the compound `O=C(NCCCO)/C(=C\C=C\c1ccccc1)NC(=O)c1ccccc1Cl`, the activation is 0.299%.

For `COc1ccc(NC(=O)c2nc(-n3nc(C)cc3C)ccc2Cl)cc1Cl`, the activation was -0.184%.

As to `Cc1ccc(CN2CCN(c3ncccn3)CC2)c(C)c1`, the activation is 0.144%.

Turning to `O=C(CN1CCN(S(=O)(=O)c2cc(Cl)ccc2Cl)CC1)c1ccc(O)c(O)c1`, the activation was 95.7% (active).

On to `COc1ccccc1C(=O)NCc1nnc(SC(C)C(=O)Nc2nccs2)n1C` (stereo not given), for which the activation is -1.66%.

As to `O=S(=O)(c1ccccc1)N(Cc1cccc(F)c1)c1ccccc1`, the activation is -1.78%.

For `O=C1C=C(c2cccc(Cl)c2)C[C@@H](c2ccc(F)cc2)C1`, the activation is -0.428%.

Regarding `CCCC(c1nnnn1C(C)(C)C)N1CCN(Cc2ccccc2)CC1` (stereo not given), the activation was -1.39%.

In the case of `Oc1ccc(/C=N/Nc2ccc(C(F)(F)F)cn2)cc1O`, the activation is 67.4% (active).

For the compound `Nc1nc(SCC(=O)NN(c2ccccc2)c2ccccc2)n[nH]1`, the activation was -0.687%.

Source of the values: PubChem BioAssay AID449763 (Sanford-Burnham Center for Chemical Genomics, 2010).
